In article PMC9072748 (RSC Advances, 2019):
Read-outs that look alike come from different tables or passages of the source.

Key:
CT-DNA [1] = assay: Viscosity measurements of CT-DNA; conditions: 5.0 mM Tris–HCl buffer, pH 7.2; 1.0–6.0 mM
In short: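 Sonicated CT-DNA held at constant concentration (5.0 mM) with added test compound, EtBr as reference. After 15 min equilibration, flow time measured in triplicate with a stopwatch. η = (t − t0)/t0, with t0 the flow time of buffer alone. Results plotted as (η/η0)^1/3 versus binding ratio.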

HepG2 cells [2] = conditions: cited from earlier work
CT-DNA [3] = assay: Fluorescence EtBr exchange titration on CT-DNA; type: binding; conditions: for Stern–Volmer quenching constant K sv × 10^−3: Tris–HCl buffer pH 7.2, head: Ksv × 10^−3; for bimolecular quenching rate constant k q × 10^−13: τ0 = 23 ns, head: kq × 10^−13
In short: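 CT-DNA (10 μM) premixed with EtBr (10 μM) in 5.0 mM Tris–HCl/50 mM NaCl, pH 7.2, then held 4 h at 4 °C. Titrated with incremental aliquots of 5.0 mM test-compound stock in 50% DMSO. Excitation 500 nm; emission decrease recorded over 520–700 nm. Filter-effect corrections applied. DNA concentration set from A260 (ε ≈ 6600 M−1 cm−1).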

BSA = BSA (Bos taurus, UniProt P02769); assay: BSA tryptophan fluorescence quenching titration; type: binding, Bovine; conditions: for number of binding sites, n / binding constant K F × 10^−5: Scatchard equation; for binding constant K F × 10^−5: head: KF × 10^−5; for Stern–Volmer quenching constant K sv × 10^−5: Tris–HCl/50 mM NaCl pH 7.2, head: Ksv × 10^−5; for bimolecular quenching rate constant k q × 10^−10: head: kq × 10^−10
In short: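 BSA stock (10.4 μM) made in 5.0 mM Tris–HCl/50 mM NaCl, pH 7.2, with concentration set from A278 (ε 4.4 × 10^4 M−1 cm−1). Equilibrated buffered BSA with test compound at 0–130 μM at room temperature. Excitation 278 nm; tryptophan emission read over 250–450 nm. Ksv taken from the slope of Io/I versus [Q].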

HepG2 cells [4] = assay: MTT cytotoxicity assay on HepG2 cells; type: cell-based, human; conditions: 24 h incubation
In short: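 HepG2 grown in DMEM with 10% FBS and penicillin/streptomycin (100 μg mL−1 each) at 37 °C, 5% CO2. Seeded at 1 × 10^4 cells/mL, 24 h, then exposed to test compound at 10–50 μM (10 μM steps) for 24 h. MTT (5 mg mL−1 in PBS) added for 2–4 h; formazan dissolved in DMSO; read at 560 nm against 1% DMSO control. IC50 from nonlinear regression of % viability versus concentration.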

BSA, sequence (P02769 25-607): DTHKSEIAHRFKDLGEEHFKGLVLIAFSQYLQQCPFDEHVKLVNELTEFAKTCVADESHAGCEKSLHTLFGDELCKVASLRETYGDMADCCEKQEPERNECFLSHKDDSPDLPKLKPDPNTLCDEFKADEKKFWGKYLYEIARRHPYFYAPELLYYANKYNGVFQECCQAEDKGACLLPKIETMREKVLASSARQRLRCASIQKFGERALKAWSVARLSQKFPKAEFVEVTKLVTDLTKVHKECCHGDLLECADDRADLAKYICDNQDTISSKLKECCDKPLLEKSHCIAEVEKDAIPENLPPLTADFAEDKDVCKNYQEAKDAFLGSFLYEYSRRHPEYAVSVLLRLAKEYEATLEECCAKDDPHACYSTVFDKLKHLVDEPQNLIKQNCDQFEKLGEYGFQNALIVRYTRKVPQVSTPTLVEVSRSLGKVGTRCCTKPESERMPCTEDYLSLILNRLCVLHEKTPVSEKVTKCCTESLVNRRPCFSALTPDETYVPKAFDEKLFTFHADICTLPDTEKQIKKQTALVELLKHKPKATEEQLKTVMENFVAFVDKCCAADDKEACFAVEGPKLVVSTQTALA

Compound	relative viscosity of CT-DNA solutions with increasing concentration (CT-DNA [1])	IC50 (HepG2 cells [2])	Stern–Volmer quenching constant K sv × 10^−3 (CT-DNA [3])	bimolecular quenching rate constant k q × 10^−13 (CT-DNA [3])	number of binding sites, n (BSA)	binding constant K F × 10^−5 (BSA)	Stern–Volmer quenching constant K sv × 10^−5 (BSA)	bimolecular quenching rate constant k q × 10^−10 (BSA)	IC50 (HepG2 cells [4])
CC[n+]1c(-c2ccccc2)c2cc(N)ccc2c2ccc(N)cc21.[Br-] [EtBr, 3,8-diamino-5-ethyl-6-phenylphenanthridinium bromide]	increased dramatically	–	–	–	–	–	–	–	–
N.N.[Cl][Pt][Cl] [cisplatin]	–	17.9 ± 2.1 µM	–	–	–	–	–	–	–
[Cl][Pt][Cl].c1ccc(-c2nc3cc4ccccc4cc3nc2-c2ccccn2)nc1 [bbqPtCl2]	–	–	5.49 ± 0.07 M^−1	2.52 ± 0.22 M^−1 s^−1	1.01 ± 0.05	5.34 ± 0.10 M^−1	4.78 ± 0.19 M^−1	9.61 ± 0.5 M^−1 s^−1	17.4 ± 2 µM
[Cl][Pt][Cl].c1ccc(-c2nc3ccccc3nc2-c2ccccn2)nc1 [bpqPtCl2]	–	–	2.43 ± 0.02 M^−1	1.06 ± 0.10 M^−1 s^−1	0.98 ± 0.03	1.93 ± 0.02 M^−1	2.47 ± 0.03 M^−1	4.97 ± 0.2 M^−1 s^−1	15.7 ± 1.6 µM
Cc1cc2nc(-c3ccccn3)c(-c3ccccn3)nc2cc1C.[Cl][Pt][Cl] [dmbpqPtCl2]	–	–	3.26 ± 0.05 M^−1	1.47 ± 0.16 M^−1 s^−1	0.98 ± 0.03	2.97 ± 0.07 M^−1	3.47 ± 0.11 M^−1	6.98 ± 0.3 M^−1 s^−1	14.9 ± 1.4 µM
